The source made the active and inactive calls. No cut-off for these calls is given here.
What was measured:
Rattus norvegicus [1] = species: Rattus norvegicus; test: Anti-dynamic allodynic effect in Sprague-Dawley rat CCI model assessed as latency to paw withdrawal after 1 hr; format: functional
Outline: (§1)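 Rats with sciatic nerve chronic constriction injury (pentobarbital 65 mg/kg i.p. anaesthesia), baseline and day 9 testing, then drug per randomization table. After 10 min acclimatization, affected plantar surface stroked mildly with a cotton-bud; paw lift recorded. n = 4; retested 0.5-2.5 h post-dose.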

Rattus norvegicus [2] = test: Antihyperalgesic effects in Sprague-Dawley rat CCI model assessed as duration of paw withdrawal at 100 mg/kg, ip after 1.5 hrs; format: functional; conditions: route intraperitoneal
Rattus norvegicus [3] = test: Antihyperalgesic effects in Sprague-Dawley rat SNL model assessed as duration of paw withdrawal at 100 mg/kg, ip after 1 hr, ip; format: functional; conditions: route intraperitoneal
Outline: (§2)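 L5 SNL rats (n = 4), dosed 100 mg/kg i.p. (vehicle 30% v/v PEG 400 in water). Pin-prick to midplantar ipsilateral left hindpaw; withdrawal duration, mean of three responses; ≥2 s defined abnormal. Mean ± SEM; one-way ANOVA with Bonferroni versus predrug.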

Rattus norvegicus [4] = species: Rattus norvegicus; test: Anti-dynamic allodynic effect in Sprague-Dawley rat CCI model assessed as latency to paw withdrawal after 1.5 hr; format: functional; outline: as §1
Rattus norvegicus [5] = test: Antihyperalgesic effects in Sprague-Dawley rat CCI model assessed as duration of paw withdrawal at 100 mg/kg, ip after 2.5 hrs; format: functional; conditions: route intraperitoneal
Rattus norvegicus [6] = test: Effect on spontaneous pain in Sprague-Dawley rat CCI model assessed as duration of paw withdrawal at 100 mg/kg, ip after 2 hrs; format: functional; conditions: route intraperitoneal
Outline: (§3)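 Unilateral CCI of sciatic nerve (Bennett and Xie) in Sprague-Dawley rats under i.p. pentobarbital sodium (65 mg/kg). Spontaneous pain is scored over 5 min after 10 min acclimatization, as cumulative time the ipsilateral paw is held off the floor. Paw lifts from locomotion or repositioning are excluded. Drug is given at 100 mg/kg i.p. with 30% v/v PEG 400 vehicle. Mean ± SEM, n = 4, compared with predrug by ANOVA/Bonferroni.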

Rattus norvegicus [7] = test: Effect on spontaneous pain in Sprague-Dawley rat CCI model assessed as duration of paw withdrawal at 100 mg/kg, ip after 1 hr; format: functional; conditions: route intraperitoneal
Outline: (§4)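 CCI rats (n = 4) dosed 100 mg/kg i.p. (vehicle 30% v/v PEG 400 in water). After 10 min acclimatization in a cage 5 cm above ground, cumulative time the ipsilateral paw was held off the floor over 5 min recorded, excluding locomotion lifts. Mean ± SEM; ANOVA/Bonferroni versus predrug.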

Rattus norvegicus [8] = test: Anti-dynamic allodynia effect in Sprague-Dawley rat SNL model assessed as latency to paw withdrawal 100 mg/kg, ip after 2 hrs; format: functional; conditions: route intraperitoneal
Outline: (§5)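 Left L5 spinal nerve ligation rats, tested preoperatively and 9 days postoperatively, then given 100 mg/kg i.p. (vehicle 30% v/v PEG 400 in water). After 10 min acclimatization, plantar surface of affected paw stroked mildly with a cotton-bud; paw lift response recorded. n = 4; retested 0.5-2.5 h post-dose.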

Rattus norvegicus [9] = test: Anti-cold allodynia effect in Sprague-Dawley rat SNL model assessed as duration of paw withdrawal 100 mg/kg, ip after 1.5 hrs; format: functional; conditions: route intraperitoneal
Outline: (§6)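 Left L5 spinal nerve ligation under pentobarbital (65 mg/kg i.p.). Allodynic rats dosed i.p. 100 mg/kg, vehicle 30% v/v PEG 400 in water. Acetone (100-200 µL) misted onto midplantar affected paw after 10 min acclimatization; paw withdrawal duration, mean of three samples at least 3 min apart; n = 4 rats.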

Rattus norvegicus [10] = species: Rattus norvegicus; test: Anti-dynamic allodynic effect in Sprague-Dawley rat CCI model assessed as latency to paw withdrawal after 0.5 hr; format: functional; outline: as §1
Rattus norvegicus [11] = test: Antihyperalgesic effects in Sprague-Dawley rat SNL model assessed as duration of paw withdrawal at 100 mg/kg, ip after 0.5 hr, ip; format: functional; conditions: route intraperitoneal; outline: as §2
Rattus norvegicus [12] = test: Effect on spontaneous pain in Sprague-Dawley rat CCI model assessed as duration of paw withdrawal at 100 mg/kg, ip after 2.5 hrs; format: functional; conditions: route intraperitoneal; outline: as §3
Rattus norvegicus [13] = test: Antihyperalgesic effects in Sprague-Dawley rat CCI model assessed as duration of paw withdrawal at 100 mg/kg, ip after 0.5 hr; format: functional; conditions: route intraperitoneal
Rattus norvegicus [14] = test: Antihyperalgesic effects in Sprague-Dawley rat SNL model assessed as duration of paw withdrawal at 100 mg/kg, ip after 2 hrs, ip; format: functional; conditions: route intraperitoneal; outline: as §2
Rattus norvegicus [15] = test: Antihyperalgesic effects in Sprague-Dawley rat SNL model assessed as duration of paw withdrawal at 100 mg/kg, ip after 1.5 hrs, ip; format: functional; conditions: route intraperitoneal; outline: as §2
Rattus norvegicus [16] = species: Rattus norvegicus; test: Anti-dynamic allodynic effect in Sprague-Dawley rat CCI model assessed as latency to paw withdrawal after 2.5 hr; format: functional; outline: as §1
Rattus norvegicus [17] = test: Antihyperalgesic effects in Sprague-Dawley rat SNL model assessed as duration of paw withdrawal at 100 mg/kg, ip after 2.5 hrs, ip; format: functional; conditions: route intraperitoneal; outline: as §2
Rattus norvegicus [18] = test: Effect on spontaneous pain in Sprague-Dawley rat CCI model assessed as duration of paw withdrawal at 100 mg/kg, ip after 1.5 hrs; format: functional; conditions: route intraperitoneal; outline: as §3
Rattus norvegicus [19] = test: Effect on spontaneous pain in Sprague-Dawley rat SNL model assessed as duration of paw withdrawal at 100 mg/kg, ip after 1 hr; format: functional; conditions: route intraperitoneal
Outline: (§7)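 Rats underwent left L5 spinal nerve ligation (Kim and Chung) under i.p. pentobarbital (65 mg/kg). Spontaneous pain is recorded for 5 min after 10 min acclimatization, as cumulative duration the ipsilateral paw is lifted, excluding locomotor lifts. Dosing is 100 mg/kg i.p. in 30% v/v PEG 400/water, with testing at 0.5–2.5 h. Four rats, mean ± SEM versus predrug, one-way ANOVA with Bonferroni.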

Rattus norvegicus [20] = test: Effect on spontaneous pain in Sprague-Dawley rat SNL model assessed as duration of paw withdrawal at 100 mg/kg, ip after 2 hrs; format: functional; conditions: route intraperitoneal; outline: as §7
Rattus norvegicus [21] = test: Anti-dynamic allodynia effect in Sprague-Dawley rat SNL model assessed as latency to paw withdrawal 100 mg/kg, ip after 1.5 hrs; format: functional; conditions: route intraperitoneal; outline: as §5
Rattus norvegicus [22] = test: Anti-cold allodynia effect in Sprague-Dawley rat SNL model assessed as duration of paw withdrawal 100 mg/kg, ip after 2 hrs; format: functional; conditions: route intraperitoneal; outline: as §6
Rattus norvegicus [23] = species: Rattus norvegicus; test: Anti-dynamic allodynic effect in Sprague-Dawley rat CCI model assessed as latency to paw withdrawal after 2 hr; format: functional; outline: as §1
Rattus norvegicus [24] = test: Effect on spontaneous pain in Sprague-Dawley rat SNL model assessed as duration of paw withdrawal at 100 mg/kg, ip after 2.5 hrs; format: functional; conditions: route intraperitoneal; outline: as §7
Rattus norvegicus [25] = test: Effect on spontaneous pain in Sprague-Dawley rat CCI model assessed as duration of paw withdrawal at 100 mg/kg, ip after 0.5 hr; format: functional; conditions: route intraperitoneal; outline: as §4
Rattus norvegicus [26] = test: Antihyperalgesic effects in Sprague-Dawley rat CCI model assessed as duration of paw withdrawal at 100 mg/kg, ip after 2 hrs; format: functional; conditions: route intraperitoneal
Rattus norvegicus [27] = test: Antihyperalgesic effects in Sprague-Dawley rat CCI model assessed as duration of paw withdrawal at 100 mg/kg, ip after 1 hr; format: functional; conditions: route intraperitoneal
Mus musculus [28] = test: Anticonvulsant activity in Swiss Albino mouse at 300 mg/kg, ip after 0.5 hr by scPTZ test; format: functional, organism-based; set-up: dose 300 mg/kg
Outline: (§8)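 Mice (Swiss, 20-25 g) given i.p. doses of 30, 100 and 300 mg/kg under ADD program protocols, three per group, examined at 0.5 and 4 h in MES, scPTZ, scSTY or scPIC seizure tests. Value is the minimum dose protecting half or more of the mice.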

Mus musculus [29] = test: Anticonvulsant activity in Swiss Albino mouse at 300 mg/kg, ip after 4 hrs by MES test; format: functional, organism-based; set-up: dose 300 mg/kg; outline: as §8

Compound | Activity (Rattus norvegicus [1]) [s] | Activity (Rattus norvegicus [2]) [s] | Activity (Rattus norvegicus [3]) [s] | Activity (Rattus norvegicus [4]) [s] | Activity (Rattus norvegicus [5]) [s] | Activity (Rattus norvegicus [6]) [s] | Activity (Rattus norvegicus [7]) [s] | Activity (Rattus norvegicus [8]) [s] | Activity (Rattus norvegicus [10]) [s] | Activity (Rattus norvegicus [11]) [s] | Activity (Rattus norvegicus [12]) [s] | Activity (Rattus norvegicus [13]) [s] | Activity (Rattus norvegicus [15]) [s] | Activity (Rattus norvegicus [16]) [s] | Activity (Rattus norvegicus [17]) [s] | Activity (Rattus norvegicus [18]) [s] | Activity (Rattus norvegicus [23]) [s] | Activity (Rattus norvegicus [25]) [s] | Activity (Rattus norvegicus [26]) [s] | Activity (Rattus norvegicus [27]) [s] | other results
NC(=O)N1c2ccccc2C=Cc2ccccc21 [CARBAMAZEPINE] | 3.7 | 22.9 | 5.2 | 4.9 | 24 | 67.4 | 17.8 | 1.9 | 2.7 | 11.1 | 76.9 | 13.3 | 6.6 | 3.8 | 5.8 | 32.8 | 3.4 | 24.6 | 21.7 | 15.7 | Activity (Rattus norvegicus [9]): 7.9 s; Activity (Rattus norvegicus [14]): 5.5 s; Activity (Rattus norvegicus [19]): 7.9 s; Activity (Rattus norvegicus [20]): 85.4 s; Activity (Rattus norvegicus [21]): 2.9 s; Activity (Rattus norvegicus [22]): 19.4 s; Activity (Rattus norvegicus [24]): 94.9 s
O=C(O)CCCNC(=O)N/N=C/c1ccccc1O | 13.5 | 4.4 | 17.3 | 11.1 | 7.3 | 11.2 | 19.3 | 11.8 | 13.6 | 17.6 | 7.3 | 7.5 | 10.6 | 13.1 | 17.3 | 23.7 | 14.6 | 10.5 | 4.1 | 7.7 | Activity (Mus musculus [28]): inactive; Activity (Rattus norvegicus [9]): 26 s; Activity (Mus musculus [29]): inactive; Activity (Rattus norvegicus [21]): 11.5 s; Activity (Rattus norvegicus [22]): 25.4 s
O=C(O)CCCNC(=O)N/N=C1\C(=O)Nc2ccccc21 | 12.4 | 8.8 | 9.6 | 15.5 | 27.8 | 20.6 | 34.9 | – | 14.5 | 4.7 | 20.2 | 10.8 | 45.7 | 0.8 | 18.7 | 21.6 | 8.4 | 38.6 | 5 | 4.9 | Activity (Mus musculus [28]): Active; Activity (Rattus norvegicus [9]): 22.6 s; Activity (Rattus norvegicus [14]): 19.7 s; Activity (Rattus norvegicus [19]): 0.9 s; Activity (Rattus norvegicus [20]): 0.7 s; Activity (Mus musculus [29]): Active; Activity (Rattus norvegicus [22]): 17.1 s; Activity (Rattus norvegicus [24]): 9.8 s
CN(C)c1ccc(/C=N/NC(=O)NCCCC(=O)O)cc1 | 10.9 | 9.7 | 5.8 | 10.3 | 4.8 | 11.9 | 48.8 | 2.9 | 10.9 | 4.7 | 5.2 | 17.4 | 5.5 | 8.4 | 5.8 | 38.2 | 8.2 | 47.2 | 5.8 | 13.1 | Activity (Mus musculus [28]): inactive; Activity (Rattus norvegicus [14]): 4.4 s; Activity (Rattus norvegicus [19]): 21.2 s; Activity (Rattus norvegicus [20]): 29.2 s; Activity (Mus musculus [29]): inactive; Activity (Rattus norvegicus [21]): 7.3 s; Activity (Rattus norvegicus [24]): 43 s
